Results taken from ChEMBL document CHEMBL2163314, “Potent aminocyclitol glucocerebrosidase inhibitors are subnanomolar pharmacological chaperones for treating gaucher disease” (J Med Chem, 2012).
Calls of active or inactive are those of the source. The calls are words filed in the database; no cut-off is given here.

Molecular target: T1, Non-lysosomal glucosylceramidase (Mus musculus) (UniProt Q69ZF3)
T1 sequence (whole entry): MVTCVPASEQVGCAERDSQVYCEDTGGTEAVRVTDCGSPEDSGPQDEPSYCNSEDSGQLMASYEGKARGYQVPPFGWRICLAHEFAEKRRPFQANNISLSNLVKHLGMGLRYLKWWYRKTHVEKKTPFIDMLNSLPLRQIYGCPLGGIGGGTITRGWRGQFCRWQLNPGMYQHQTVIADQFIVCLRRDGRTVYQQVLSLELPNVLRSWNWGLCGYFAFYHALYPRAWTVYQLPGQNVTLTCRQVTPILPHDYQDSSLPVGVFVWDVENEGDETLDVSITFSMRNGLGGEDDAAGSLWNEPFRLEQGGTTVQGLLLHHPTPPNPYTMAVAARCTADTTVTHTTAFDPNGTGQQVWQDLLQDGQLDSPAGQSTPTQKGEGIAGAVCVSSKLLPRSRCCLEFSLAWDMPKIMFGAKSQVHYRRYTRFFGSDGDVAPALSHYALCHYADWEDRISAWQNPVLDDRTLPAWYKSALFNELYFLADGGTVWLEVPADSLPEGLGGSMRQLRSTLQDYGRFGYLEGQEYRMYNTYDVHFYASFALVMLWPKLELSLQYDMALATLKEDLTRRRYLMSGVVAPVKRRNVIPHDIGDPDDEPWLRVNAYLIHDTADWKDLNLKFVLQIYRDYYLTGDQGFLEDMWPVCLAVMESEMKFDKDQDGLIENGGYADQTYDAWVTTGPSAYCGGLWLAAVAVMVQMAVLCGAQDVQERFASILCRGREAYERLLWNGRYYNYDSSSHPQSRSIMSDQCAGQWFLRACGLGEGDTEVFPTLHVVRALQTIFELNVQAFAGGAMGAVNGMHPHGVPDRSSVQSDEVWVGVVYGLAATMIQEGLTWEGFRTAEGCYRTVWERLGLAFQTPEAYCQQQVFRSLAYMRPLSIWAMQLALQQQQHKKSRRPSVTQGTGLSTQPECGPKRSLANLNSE
Assay: Inhibition of GBA2 activity in mouse tissue homogenate at 50 uM
How it was run: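 Mouse tissue homogenates were used to separate nonlysosomal GBA2 from lysosomal GCase β-glucosidase activity. Compounds were screened at 50 and 5 μM with 3 mM substrate. Two independent experiments, each run in duplicate.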

inhibition: Active
Compound: CCCCCCCCCN1C[C@H](O)[C@@H](O)[C@H](O)[C@H]1CO
